Source: ChEMBL document CHEMBL4819106, “Aminopyrazole based CDK9 PROTAC sensitizes pancreatic cancer cells to venetoclax” (Bioorg Med Chem Lett, 2021)
Activity calls are given as the source filed them. The rule behind the calls is not given here.

Key:
[1] = target: T1, Protein cereblon/Cyclin-dependent kinase 9 (Homo sapiens, UniProt P50750+Q96SW2); test: Protac activity at CDK9/CRBN in human HEK293 cells assessed as degradation of CDK9 at 0.01 to 10 uM incubated for 24 hrs by Western blot analysis; assay type: cell-based; conditions: dose 0.01-10 µM
In short: (§1)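 HEK293 cells were treated with increasing concentrations (0.01–10 μM) for 24 hr. Lysates were analysed by western blot for CDK9 degradation.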
Target sequence in this assay (P50750 whole entry, looked up): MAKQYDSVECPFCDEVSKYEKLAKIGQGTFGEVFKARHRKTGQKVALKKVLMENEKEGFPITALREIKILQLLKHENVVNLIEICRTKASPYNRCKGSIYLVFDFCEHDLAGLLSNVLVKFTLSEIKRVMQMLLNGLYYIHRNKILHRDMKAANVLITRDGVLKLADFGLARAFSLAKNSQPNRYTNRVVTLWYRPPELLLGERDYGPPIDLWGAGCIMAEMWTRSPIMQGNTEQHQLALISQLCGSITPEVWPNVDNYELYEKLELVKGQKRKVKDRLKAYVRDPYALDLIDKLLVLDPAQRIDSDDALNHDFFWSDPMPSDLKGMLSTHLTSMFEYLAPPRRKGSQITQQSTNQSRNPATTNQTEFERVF
Target sequence in this assay (Q96SW2 whole entry, looked up): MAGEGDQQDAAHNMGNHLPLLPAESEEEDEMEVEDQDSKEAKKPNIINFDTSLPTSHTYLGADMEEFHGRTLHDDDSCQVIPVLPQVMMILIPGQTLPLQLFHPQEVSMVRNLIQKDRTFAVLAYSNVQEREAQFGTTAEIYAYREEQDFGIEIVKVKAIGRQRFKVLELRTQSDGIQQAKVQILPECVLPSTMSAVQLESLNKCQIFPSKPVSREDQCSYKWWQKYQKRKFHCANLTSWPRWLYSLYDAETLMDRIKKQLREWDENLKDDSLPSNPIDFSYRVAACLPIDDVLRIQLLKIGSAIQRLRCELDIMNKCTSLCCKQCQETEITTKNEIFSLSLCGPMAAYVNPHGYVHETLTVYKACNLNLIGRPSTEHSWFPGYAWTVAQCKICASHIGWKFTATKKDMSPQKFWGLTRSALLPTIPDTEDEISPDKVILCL

[2] = target: T1, Protein cereblon/Cyclin-dependent kinase 9; test: Protac activity at CDK9/CRBN in human HEK293 cells assessed as degradation of CDK9 incubated for 24 hrs by Western blot analysis; assay type: cell-based; in short: as §1
Target sequence in this assay (P50750 whole entry): as the sequence (P50750 whole entry, looked up) above
Target sequence in this assay (Q96SW2 whole entry): as the sequence (Q96SW2 whole entry, looked up) above

[3] = target: T2, Cyclin-dependent kinase 5 (Homo sapiens, UniProt Q00535); test: Inhibition of CDK5 (unknown origin)
T2 sequence (Q00535 whole entry): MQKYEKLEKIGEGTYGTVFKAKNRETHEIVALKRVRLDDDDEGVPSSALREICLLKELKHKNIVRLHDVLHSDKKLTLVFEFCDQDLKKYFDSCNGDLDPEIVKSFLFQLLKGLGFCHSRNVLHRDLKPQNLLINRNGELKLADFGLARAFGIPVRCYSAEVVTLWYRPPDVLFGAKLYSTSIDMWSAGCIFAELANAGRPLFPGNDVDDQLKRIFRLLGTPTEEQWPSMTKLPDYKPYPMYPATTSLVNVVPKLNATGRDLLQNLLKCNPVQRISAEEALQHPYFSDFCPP

[4] = target: T3, Cyclin-dependent kinase 9 (Homo sapiens, UniProt P50750); test: Inhibition of CDK9 (unknown origin)
T3 sequence (P50750 whole entry): as the sequence (P50750 whole entry, looked up) above

[5] = target: T2, Cyclin-dependent kinase 5; test: Binding affinity to CDK5 (unknown origin)
[6] = target: T3, Cyclin-dependent kinase 9; test: Binding affinity to CDK9 (unknown origin)

Structure (SMILES): O=C(COc1ccc(CC(=O)Nc2cc(C3CCC3)[nH]n2)cc1)NCCCCNc1cccc2c1C(=O)N(C1CCC(=O)NC1=O)C2=O (centres undefined)
- Activity [1]: inactive

Structure (SMILES): O=C(COc1ccc(CC(=O)Nc2cc(C3CCC3)[nH]n2)cc1)NCCCCCCCCNc1cccc2c1C(=O)N(C1CCC(=O)NC1=O)C2=O (centres undefined)
- DC50 [2]: 1000 nM

Structure (SMILES): O=C(COCCOCCOCCOc1cccc(CC(=O)Nc2cc(C3CCC3)[nH]n2)c1)NCCOCCOCCNc1cccc2c1C(=O)N(C1CCC(=O)NC1=O)C2=O (centres undefined)
- Activity [1]: inactive

Structure (SMILES): O=C(COc1ccc(CC(=O)Nc2cc(C3CCC3)[nH]n2)cc1)NCCOCCOCCNc1cccc2c1C(=O)N(C1CCC(=O)NC1=O)C2=O (centres undefined)
- Activity [1]: inactive

Structure (SMILES): O=C(CCCOc1ccc(CC(=O)Nc2cc(C3CCC3)[nH]n2)cc1)NCCOCCOCCNc1cccc2c1C(=O)N(C1CCC(=O)NC1=O)C2=O (centres undefined)
- Activity [1]: inactive

Structure (SMILES): COc1ccc(CC(=O)Nc2cc(C3CCC3)[nH]n2)cc1
- IC50 [3]: 32 nM
- IC50 [4]: 1080 nM
- Kd [5]: 230 nM
- Kd [6]: 1060 nM
